Most compounds without a hit are left out; they make up all but 3.8% or so of the library.
OX1R antag-1: OX1R (human) antagonism; O43613; OX1R-expressing cells, FRET antagonist read-out; inhibition, % at 6.6 µM; 330,000 compounds, 1.8% hits; AID 485270; in the data active = inhibition mostly above about 38%, no sharp cut-off; inactive = mostly below about 40%;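 also: 0% = agonist challenge alone and 100% = reference antagonist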
Target sequence (O43613 whole entry, looked up): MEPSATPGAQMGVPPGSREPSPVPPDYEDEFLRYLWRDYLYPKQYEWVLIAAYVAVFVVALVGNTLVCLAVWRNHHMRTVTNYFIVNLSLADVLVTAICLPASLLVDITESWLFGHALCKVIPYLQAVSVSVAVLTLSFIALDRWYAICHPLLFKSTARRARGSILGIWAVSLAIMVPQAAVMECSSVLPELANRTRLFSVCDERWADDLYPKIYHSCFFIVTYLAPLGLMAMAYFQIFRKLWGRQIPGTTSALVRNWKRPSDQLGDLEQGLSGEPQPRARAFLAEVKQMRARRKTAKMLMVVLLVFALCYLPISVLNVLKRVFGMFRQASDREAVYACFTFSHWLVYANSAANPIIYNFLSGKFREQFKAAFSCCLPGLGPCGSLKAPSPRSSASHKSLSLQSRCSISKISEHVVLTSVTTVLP
MPTP inh: permeability transition pore inhibition; 360,000 compounds, 1.4% hits; isolated mouse mitochondria, Ca2+ swelling absorbance, 30 min; inhibition, % at 10 µM;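 active = inhibition of 50% or more, scaled per plate between neutral and stimulator controls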;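 also: 0% = DMSO wells given calcium and 100% = 1 mM EGTA wells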
GPR7 antag: antagonists of human GPR7 (neuropeptides B/W receptor 1) | P48145 | GPR7-expressing cells, fluorescence antagonist assay | inhibition, % at 4.4 µM | 290,000 compounds, 1.1% hits; in the data active = inhibition above about 16%, passing the limit was not always enough;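 also: cells stimulated with the agonist NPW; 0% = agonist with vehicle and 100% = vehicle without agonist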
OX1R antag-2: antagonists of human orexin 1 receptor; O43613; CHO/OX1R cells, Fluo-8 calcium fluorescence, orexin A; inhibition, % at 5 µM; 330,000 compounds, 0.43% hits;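 active = inhibition above its plate's threshold, mean inhibition of all tested compounds on the plate plus 3 SD, cut at about 37% in these data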;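 also: 0% = orexin A challenge wells and 100% = SB-334867-A antagonist wells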
CHO parental Ca: counter-screen for OX1R antagonists: effect in parental CHO cells. inhibition, % at 5.6 µM. 330,000 compounds, 0.63% hits. parental CHO-K1, ATP-induced calcium, Fluo-8 fluorescence;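 active = inhibition above that plate's mean sample inhibition plus 3 SD, cut at about 26% in these data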;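 also: 0% = ATP-challenged DMSO wells and 100% = DMSO wells without ATP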
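Test system: parental CHO cells; detection: calcium-sensitive Fluo-8 fluorescence; evaluation: percent inhibition of calcium signal; also added: ATP as calcium-mobilizing challenge; repeats: one well per compound; control set: ATP-challenged DMSO wells low, unchallenged DMSO wells high; compound: single nominal dose of 5.6 µM per compound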
Rh123 counter: membrane potential counter-screen of mitochondrial pore inhibitors; isolated mitochondria, Rhodamine 123 fluorescence; shares compounds with MPTP inh; 5,000 compounds, 78% hits; inhibition, % at 10 µM; in the data active = inhibition above about 22%;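 also: 0% = DMSO vehicle and 100% = positive control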
MPTP abs DR: dose response confirmation of mitochondrial permeability transition pore inhibitors | shares compounds with MPTP inh | isolated mitochondria swelling, absorbance | IC50, µM | 780 compounds, 58% hits | AID 651561; in the data active = IC50 below about 20 µM
MPTP counter DR: counter-screen for mitochondrial permeability transition pore inhibitors, dose response. shares compounds with MPTP inh. isolated mitochondria counterscreen, fluorescence read-out. IC50, µM. 780 compounds, 49% hits; in the data active = IC50 below about 80 µM
The depositor's hits bear a star; i = inactive; . = no result shown; ! = not active in a repeat.

SMILES	OX1R antag-1	MPTP inh	GPR7 antag	OX1R antag-2	CHO parental Ca	Rh123 counter	others
Fc1ccc(NC(=S)NCCc2ccc(Cl)cc2)cc1	-3.1	89.3*	-9.1	4.6	-9.3	89.9*
Oc1ccc(Cl)cc1/C=N/c1nccs1	10.7	-3.3	-9.1	-5.7	8.4	.
Cc1ccc(-n2ncc3c(SCc4cccnc4)ncnc32)c(C)c1	.	87.7*	3.1	.	.	81.9*
CCCCNC(=O)C1CCC(CNS(=O)(=O)c2cccc3nsnc23)CC1 (configuration not stated)	40.8	-0.1	-9.6	-8.3	-11.2	.
Cc1c(CCOC(=O)C2C3CC4CC(C3)CC2C4)sc[n+]1CC(=O)c1ccc(Br)cc1 (configuration not stated)	1.9	99.7*!	-15.6	-4.9	-14.0	-3.4	MPTP abs DR=3.73*;MPTP counter DR=21*
COc1ccc(F)cc1-c1cc(C(=O)NCc2cccc(Cl)c2)[nH]n1	.	0.0	.	.	.	.
CCOc1ccc(-n2c(=S)sc3c(=O)[nH]c(SCC(=O)NCc4ccco4)nc32)cc1	17.7	1.3	-9.2	12.1	-0.4	.
Cc1ccc2nc3c(c(Nc4ccc5c(c4)OCCO5)c2c1)CCC3	2.1	53.7*	3.6	-21.5	-13.4	75.7*
O=[N+]([O-])c1cccnc1N1CCOCC1	9.8	-0.3	0.1	5.9	-0.3	.
CCCC(=O)NC(Nc1cc(C(F)(F)F)ccc1Cl)C(Cl)(Cl)Cl (configuration not stated)	32.5	89.8*	-3.8	-4.1	-17.9	93.0*
CCCn1c(SCC(=O)NCCc2ccccc2)nnc1-c1ccccn1	38.0	-2.6	-13.6	-17.1	-17.8	.
COc1cccc(/C=C/C(=O)N2CCN(S(=O)(=O)c3ccccc3)CC2)c1OC	4.8	0.8	-13.5	-16.9	-9.8	.
COc1cc(NC(=S)NCCC(c2ccccc2)c2ccccc2)c(OC)cc1Cl	57.7*	96.7*	-9.5	3.0	-12.6	80.8*
CN(C)S(=O)(=O)c1cc(NC(=O)CSc2ncc(C(F)(F)F)cc2Cl)ccc1Cl	11.5	74.5*	-10.7	-14.1	-18.4	86.1*
O=c1c2ccccc2nc(/C=C/c2cc(Br)ccc2O)n1CCCO	6.9	0.3	-1.1	9.5	-12.2	.
CC(=O)c1c(O)cc(O)c(C(C)=O)c1O	72.4*	90.2*	.	32.6	57.3*	105.7*
CCN(c1ccccc1)S(=O)(=O)c1cc(C(=O)NCc2ccco2)ccc1C	0.0	0.2	.	0.1	-5.9	.
CCc1c(C2(O)CCCCC2)[nH]c2cc(C(F)(F)F)ccc12	64.3*	82.4*	-25.7	45.2*	-3.5	86.5*
FC(F)(F)Sc1ccc(NC(=S)NCc2ccccc2)cc1	31.8	84.1*	6.4	15.8	24.3	73.3*
Cn1nc([N+](=O)[O-])c2c(-c3nc4ccccc4s3)c(N)n(C3CCCCC3)c2c1=O	11.8	71.5*	3.4	-8.1	-14.0	6.2	MPTP abs DR=i;MPTP counter DR=43.3*
OCCN1CCN(CCCN2c3ccccc3Sc3ccc(C(F)(F)F)cc32)CC1	0.8	86.0*	24.2	-22.3	-12.8	-18.1
N#C/C(=C(/O)COC(=O)c1ccc(C#N)cc1)c1nc2ccccc2s1	41.8	78.6*	-2.9	-22.6	-6.1	88.4*
O=c1/c(=C/c2ccco2)sc2n1CN(c1cccc(Br)c1)CN=2	56.2	0.0	-6.8	-18.6	5.8	.
Cc1cc(OC(C)C(=O)N(Cc2ccco2)C2CCS(=O)(=O)C2)cc(C)c1Cl (configuration not stated)	8.9	-1.1	10.7	-18.5	-6.6	.
CCn1c2ccccc2c2cc(NC(=O)c3cccc([N+](=O)[O-])c3C)ccc21	25.6	1.2	-4.1	-5.7	-12.6	.
SMILES	OX1R antag-1	MPTP inh	GPR7 antag	OX1R antag-2	CHO parental Ca	Rh123 counter	others
COc1cc(NC(=O)NCCN2CCN(c3ccc(Cl)cc3)CC2)ccc1C	1.0	69.8*	14.6	16.9	14.2	-6.2	MPTP abs DR=>100;MPTP counter DR=73.2*
Cc1cccc(-c2c3c(=O)n(C)c(=O)n(C)c3cn2C(C)C)c1	19.1	-1.9	-13.7	-16.9	-22.1	.
C=CCNc1nc(C(=O)OCC(=O)NCc2ccccc2OC)cs1	5.8	0.1	.	-4.7	-32.5	.
N#Cc1ccc(NC(=O)NN2CCCCCC2)cc1	.	101.5*	.	.	.	86.6*
O=C(Nc1ccccc1)c1nnn(Cc2ccccc2)c1NC(=O)C(F)(F)F	16.5	88.6*	6.2	-17.3	5.2	83.7*
O=C(Nc1ccccc1)c1cccc(N2C(=O)C3C4C=CC(C5CC45)C3C2=O)c1 (configuration not stated)	7.0	-0.8	-10.2	-22.4	-30.1	.
COC(=O)c1cccc(NC(=S)Nc2cc(Cl)ccc2OC)c1	2.1	1.1	-19.0	-5.2	-5.4	.
COc1ccc(NC(=O)Cn2nnc(-c3ccccc3NS(=O)(=O)c3ccccc3)n2)cc1	25.6	77.2*	-4.6	22.8	42.8*	75.0*
O=C(NNc1nccc(C(F)(F)F)n1)Nc1cccc(Cl)c1	2.5	0.4	0.8	-2.9	5.0	.
CCOc1ccc(NC(=O)c2ccc(NC(=S)NC3CCCCC3)cc2)cc1	9.0	2.7	1.5	-10.2	-3.9	.
COc1ccc(NC(=O)CN2CCN(c3c(C)cc(C)cc3C)CC2)cc1	-4.9	0.4	-21.4	-42.3	-24.1	.
Cc1nnsc1SCCNC(=O)Nc1ccc(Cl)cc1	18.9	88.1*	-7.9	36.5*	40.5*	90.2*
Cc1cc(-n2c(C)cc(C(=O)CSc3ncnc4ccccc34)c2C)no1	46.8*	97.3*	-5.4	70.1*	66.3*	88.2*
O=C(Cc1cccs1)Nc1cccc(-c2nc3cc4ccccc4cc3[nH]2)c1	56.2	90.0*	-0.4	10.5	2.6	37.0*
COc1ccc(O)c(/C=N/NC(=S)Nc2cccc(S(=O)(=O)N(C)C)c2)c1	27.7	50.9*	-1.6	-2.1	13.6	83.5*
O=C(NCc1cccc(Cl)c1)c1cc(COc2ccc3ncccc3c2)on1	53.2	104.7*	12.4	41.7*	67.1*	92.0*
O=C(COC(=O)Cc1ccc(Cl)cc1Cl)Nc1ccc(OC(F)F)cc1	1.8	1.0	-11.9	-18.2	-16.5	.
CC1CC(C)CN(S(=O)(=O)c2cccc3nsnc23)C1 (configuration not stated)	27.3	-0.3	-6.2	-7.1	-13.2	.
Cc1cc(SCC(=O)Nc2c(C)n(C)n(-c3ccccc3)c2=O)n2c(nc3ccccc32)c1C#N	.	.	-2.0	.	.	.
CN(C)c1cccc(NC(=O)C2Cc3c(-c4cccnc4)ccnc3O2)c1 (configuration not stated)	.	-1.1	.	.	.	.

Compound activity as filed in PubChem.
